A selection: hits, their analogues and other compounds. The true share with any hit is near 1.5%.
RAD52 anneal inh = RAD52 (human) annealing inhibition | P43351 | recombinant RAD52 DNA annealing, FRET fluorescence | inhibition, % at 18.7 µM | hit rate 0.46% among 360,000;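 active = every replicate showing at least 50% inhibition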
RAD54 inh = blocks human RAD54 Holliday junction branch migration | Q92698 | inhibition, % at 10.4 µM | FAM/BHQ fluorescence | hit rate 0.14% among 360,000;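 active = mean normalized replicate activity at least 40 and at least half of replicates scoring 40 or more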;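 note: 0% = median of neutral control wells and 100% = median of positive control wells; inhibitors cause a drop in the FAM fluorescence signal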
AF4-AF9 inh = blocks AF4 peptide binding to human AF9; AlphaScreen, biotin-AF4 peptide binding to FLAG-AF9; inhibition, % at 10 µM; hit rate 0.47% among 350,000; AID 651704;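 active = every replicate reaching a set inhibition limit, whatever the replicate mean, cut at about 25% in these data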;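 note: 0% = plate neutral control median and 100% = total signal loss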
Target sequence (P42568 whole entry, looked up): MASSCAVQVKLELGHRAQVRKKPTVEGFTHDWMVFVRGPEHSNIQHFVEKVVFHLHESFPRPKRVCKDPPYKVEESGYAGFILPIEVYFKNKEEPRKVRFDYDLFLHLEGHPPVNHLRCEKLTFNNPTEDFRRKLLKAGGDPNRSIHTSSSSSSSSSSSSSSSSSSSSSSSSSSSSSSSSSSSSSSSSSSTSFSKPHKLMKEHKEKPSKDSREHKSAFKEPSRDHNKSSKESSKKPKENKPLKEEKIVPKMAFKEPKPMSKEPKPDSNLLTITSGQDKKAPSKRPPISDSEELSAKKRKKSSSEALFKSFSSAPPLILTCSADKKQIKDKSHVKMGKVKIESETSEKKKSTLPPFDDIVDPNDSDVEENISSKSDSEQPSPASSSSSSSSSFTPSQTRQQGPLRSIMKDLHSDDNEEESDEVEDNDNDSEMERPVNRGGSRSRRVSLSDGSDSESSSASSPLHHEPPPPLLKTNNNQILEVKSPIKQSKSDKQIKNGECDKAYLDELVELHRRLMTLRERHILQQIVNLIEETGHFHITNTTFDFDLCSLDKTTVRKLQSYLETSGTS
dFosB act = enhances mouse delta FosB homodimer DNA binding. AID 493131. purified delta FosB, TAMRA-CDK5 oligo fluorescence polarization; percent of positive-control signal above neutral wells. hit rate 0.99% among 340,000. P13346. activation, % at 25 µM;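 active = mean activation above about 17%, with every replicate also reaching it, limit read from the data, passing the limit was not always enough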
S100A4 inh HTS = inhibitors of human S100A4 binding to myosin IIA peptide | S100A4/TAMRA-MyoIIA peptide fluorescence polarization | P26447 | hit rate 0.14% among 360,000 | AID 652163 | inhibition, % at 10.7 µM;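 active = mean inhibition of at least 70% across replicates, with every replicate also reaching that level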
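Material: S100A4 monomer (human). Medium: Calcium-containing HEPES buffer, pH 7.2. Probe or stimulus: labelled myosin peptide probe, 5 nM. Compound dosing: one concentration per compound. Timing: polarization read 5 min after assay mix addition, stable 5–60 min. Benchmarks: DMSO as neutral control, TFP as positive control.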
Active calls of the source: *; ! = not confirmed by another sample.

What do the screens show for `C[C@H]1CCCCO[C@H](CN(C)Cc2ccc(C(=O)O)cc2)[C@@H](C)CN([C@@H](C)CO)C(=O)c2cc(NC(=O)c3ccncc3)ccc2O1`?
RAD52 anneal inh: 102*; RAD54 inh: 1; AF4-AF9 inh: -4; S100A4 inh HTS: -3

What do the screens show for `COc1ccc(CN2CC3(C2)CN(C(=O)Nc2ccc(F)cc2)[C@@H](CO)c2[nH]c4cc(OC)ccc4c23)cc1`?
AF4-AF9 inh: 44*

What do the screens show for `COc1ccc(CC(=O)Nc2cccc(-c3nnc(-c4ccc(C)cc4)o3)c2)cc1OC`?
RAD52 anneal inh: -3; RAD54 inh: 2; AF4-AF9 inh: -41; dFosB act: -15; S100A4 inh HTS: 2

How did CC1(C)CCN2CCC(C)(C)c3c(O)ccc1c32 do in these assays?
RAD52 anneal inh: inactive; RAD54 inh: -274; AF4-AF9 inh: 26*; dFosB act: -22; S100A4 inh HTS: -11

How did Cc1cccc(Nc2nc(-c3ccc(O)c(O)c3)cs2)n1 do in these assays?
RAD52 anneal inh: -8; RAD54 inh: -2; AF4-AF9 inh: 26*; dFosB act: -7; S100A4 inh HTS: 1

How did Cn1c2c(c3ccccc31)CCN1CCC[C@]21c1ccccc1 do in these assays?
RAD52 anneal inh: 4; RAD54 inh: 0; AF4-AF9 inh: 26*; dFosB act: -17; S100A4 inh HTS: -1

What do the screens show for `C[C@@H]1CN([C@H](C)CO)C(=O)c2cccc(NS(=O)(=O)c3ccc(Cl)cc3)c2O[C@@H]1CN(C)Cc1ccccc1`?
RAD52 anneal inh: -22; RAD54 inh: -9; AF4-AF9 inh: 0; S100A4 inh HTS: -5

What do the screens show for `CN(C)Cc1c(O)ccc2ccccc12`?
RAD52 anneal inh: -10; AF4-AF9 inh: 31*; dFosB act: -7; S100A4 inh HTS: -11

What do the screens show for `Clc1ccc(/C=C\c2nccc3c2[nH]c2ccccc23)cc1`?
RAD52 anneal inh: -161; AF4-AF9 inh: -8; dFosB act: 27*; S100A4 inh HTS: 0

What do the screens show for `COc1cccc(/C=N/N2CCN(c3ccccc3OC)CC2)c1`?
RAD54 inh: -9; dFosB act: -2

What do the screens show for `O=C(/C=C/c1ccc(Cl)c([N+](=O)[O-])c1)Nc1ccc(NC(=O)c2ccco2)cc1`?
RAD52 anneal inh: -16; AF4-AF9 inh: -2; dFosB act: 13; S100A4 inh HTS: 0

How did CCOC(=O)c1c(C)oc2ccc(O)c(CN(C)C)c12 do in these assays?
RAD54 inh: -2; dFosB act: -5

Results for C[C@H](CO)N1C[C@H](C)[C@@H](CN(C)Cc2ccc(C(=O)O)cc2)OCCCC[C@H](C)Oc2ccc(NC(=O)c3ccncc3)cc2C1=O ?
RAD52 anneal inh: 96*; RAD54 inh: 0; AF4-AF9 inh: -3; S100A4 inh HTS: -1

What do the screens show for `N#Cc1ccc(-c2ccc(C3[C@@H]4CN(Cc5ccccc5F)C[C@H]3N4)cc2)cc1` (stereo partly specified)?
RAD52 anneal inh: 84*!; AF4-AF9 inh: -1; S100A4 inh HTS: -1

What do the screens show for `Cc1ccc(NC(=O)CCC(=O)Nc2nnc(C3CCCCC3)s2)cc1`?
RAD52 anneal inh: -13; AF4-AF9 inh: -2; dFosB act: 4; S100A4 inh HTS: -3

How did Cc1ccc(NC(=O)CCC(=O)NNS(=O)(=O)c2ccc(Cl)cc2)cc1C do in these assays?
RAD52 anneal inh: -10; RAD54 inh: 5; AF4-AF9 inh: -1; dFosB act: 6; S100A4 inh HTS: 1

How did O=C(C[C@H]1CC[C@@H](NC(=O)c2ccc3c(c2)OCO3)[C@@H](CO)O1)NC1Cc2ccccc2C1 do in these assays?
RAD52 anneal inh: 1; RAD54 inh: -6; AF4-AF9 inh: -1; S100A4 inh HTS: 14

What do the screens show for `COc1cccc(S(=O)(=O)N2C[C@@H]3N[C@H](C2)C3c2ccc(/C=C/c3ccccc3)cc2)c1` (stereo partly specified)?
RAD52 anneal inh: 58*!; AF4-AF9 inh: -2; S100A4 inh HTS: -5

What do the screens show for `CN1CCCCN2[C@H](C1)[C@@H](c1ccc(C#Cc3ccccc3F)cc1)[C@@H]2CO`?
RAD52 anneal inh: 65*; RAD54 inh: 11; AF4-AF9 inh: 10; S100A4 inh HTS: -25

How did COc1ccccc1-c1ccc2n(c1=O)C[C@H]1[C@H](CO)[C@@H](C(=O)NC3CCC3)N(C(=O)NC(C)C)[C@@H]21 do in these assays?
RAD52 anneal inh: -5; RAD54 inh: 11; AF4-AF9 inh: -3; S100A4 inh HTS: 3

Results for CCN(CC)c1ccc(/C=N/N2CCN(Cc3ccccc3)CC2)cc1 ?
RAD52 anneal inh: -2; AF4-AF9 inh: 37*; dFosB act: -4; S100A4 inh HTS: 1

Results for COc1ccc(S(=O)(=O)N2CCC3(CC2)CN(C(=O)CN(C)C)[C@H](CO)c2c3c3ccc(OC)cc3n2C)cc1 ?
RAD52 anneal inh: 57*; AF4-AF9 inh: 33*; S100A4 inh HTS: 7

How did COc1cc(OC)c2c(C)cc(=O)oc2c1C(CCN1CCOCC1)c1ccc(N(C)C)cc1 (stereo unspecified) do in these assays?
RAD52 anneal inh: -3; RAD54 inh: 0; dFosB act: -5; S100A4 inh HTS: -2

Results for CN1C(=O)[C@@H]2[C@@H](C[C@]3(COc4ccccc4)OC[C@H]2/C3=C\c2ccccc2)C1=O ?
RAD52 anneal inh: 0; AF4-AF9 inh: 3; S100A4 inh HTS: -11

What do the screens show for `CC1CCCCN1S(=O)(=O)c1cnc(Cl)c(Br)c1` (stereo unspecified)?
RAD52 anneal inh: -5; AF4-AF9 inh: -6; dFosB act: -2; S100A4 inh HTS: 26

What do the screens show for `CC1CCN(Cc2c(C(=O)N/N=C/c3ccccc3O)nnn2-c2nonc2N)CC1`?
RAD52 anneal inh: -1; RAD54 inh: -4; AF4-AF9 inh: -5; dFosB act: 21*; S100A4 inh HTS: 2

How did CC1=C(C(=O)Nc2ccccc2)C(c2ccc(C)cc2)N=C(Nc2nc3ccccc3o2)N1 (stereo unspecified) do in these assays?
RAD54 inh: 1; dFosB act: 42*

How did COc1ccc2c3c(n(C)c2c1)[C@@H](CO)N(CC1CCOCC1)CC31CCN(C(C)=O)CC1 do in these assays?
RAD52 anneal inh: -269; AF4-AF9 inh: 1; S100A4 inh HTS: -11

Results for C[C@H](CO)N1C[C@H](C)[C@H](CN(C)C(=O)Nc2ccc(F)cc2)Oc2ccc(NC(=O)C3CC3)cc2CC1=O ?
RAD52 anneal inh: 9; RAD54 inh: 0; AF4-AF9 inh: -13; S100A4 inh HTS: 1

Results for O=C(CCSc1nc2ccccc2s1)N/N=C/c1c(O)ccc2ccccc12 ?
RAD52 anneal inh: -30; RAD54 inh: 4; AF4-AF9 inh: -9; dFosB act: 21*; S100A4 inh HTS: -4

Screening results as filed in PubChem.
